Among the data in ChEMBL document CHEMBL3243962, “Antileukemic activity of derivatives of 1,2-dimethyl-3,4-bis(hydroxymethyl)-5-phenylpyrrole bis(N-methylcarbamate)” (J Med Chem, 1979) are Activity and T/C values, retold here.

In data set [1] the test system is Mus musculus. Briefly: Toxicity in mouse P388 cells allografted CD2F1 mouse assessed as mouse survival at 20 mg/kg, ip of total 9 doses starting 24 hrs post tumor inoculation measured on day 5 of inoculation relative to control. Format: organism-based. Set-up: dose 20 mg/kg, route intraperitoneal. As to conditions: in vivo. Summed up: (§1)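 Male CD2F1 mice bearing ip P388 leukemia (6×10^6 cells) were dosed ip with nine daily doses in distilled water–Tween 80 suspension, starting 24 h after inoculation. Survivors per group of 6 were counted on day 5, i.e. 4 days after the first dose. Body-weight change of treated minus control mice was also recorded.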

Data set [2] relates to P388. Briefly: Antitumor activity against mouse P388 cells allografted in CD2F1 mouse assessed as increase in mouse survival at 20 mg/kg, ip of total 9 doses starting 24 hrs post tumor inoculation measured on day 5 of inoculation relative to control. Particulars: route intraperitoneal. The data set is classed as functional. Summed up: (§2)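 Male CD2F1 mice inoculated ip with 6×10^6 P388 leukemia cells. Dosing was ip as a suspension in distilled water–Tween 80, nine daily doses starting 24 h after inoculation. Activity was read as median survival time of treated vs control mice (% T/C); % T/C ≥ 120 was considered significant. Groups were 6 mice.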

In data set [3] the test system is P388. The data set is described as follows: Antitumor activity against mouse P388 cells allografted in CD2F1 mouse assessed as increase in mouse survival at 5 mg/kg, ip of total 9 doses starting 24 hrs post tumor inoculation measured on day 5 of inoculation relative to control. Format: functional. Particulars: route intraperitoneal. Summed up: as §2
Data set [4] relates to Mus musculus. The data set is described as follows: Toxicity in mouse P388 cells allografted CD2F1 mouse assessed as mouse survival at 10 mg/kg, ip of total 9 doses starting 24 hrs post tumor inoculation measured on day 5 of inoculation relative to control. Particulars: in vivo. Format: organism-based. Set-up: dose 10 mg/kg, route intraperitoneal. In short, it runs like this: as §1

Data set [5] relates to P388. The data set is described as follows: Antitumor activity against mouse P388 cells allografted in CD2F1 mouse assessed as increase in mouse survival at 10 mg/kg, ip of total 9 doses starting 24 hrs post tumor inoculation measured on day 5 of inoculation relative to control. The data set is classed as functional. Particulars: route intraperitoneal. Summed up:
as §2

In data set [6] the test system is P388. Briefly: Antitumor activity against mouse P388 cells allografted in CD2F1 mouse assessed as increase in mouse survival at 40 mg/kg, ip of total 9 doses starting 24 hrs post tumor inoculation measured on day 5 of inoculation relative to control. The data set is classed as functional. Particulars: route intraperitoneal. Summed up: as §2
Data set [7] relates to Mus musculus. The data set is described as follows: Toxicity in mouse P388 cells allografted CD2F1 mouse assessed as mouse survival at 5 mg/kg, ip of total 9 doses starting 24 hrs post tumor inoculation measured on day 5 of inoculation relative to control. Format: organism-based. Set-up: dose 5 mg/kg, route intraperitoneal. Particulars: in vivo. Summed up: as §1
Data set [8] has as its system Mus musculus. The data set is described as follows: Toxicity in mouse P388 cells allografted CD2F1 mouse assessed as body weight loss at 5 mg/kg, ip of total 9 doses starting 24 hrs post tumor inoculation measured on day 5 of inoculation relative to control. Particulars: in vivo. Details: dose 5 mg/kg, route intraperitoneal. The data set is classed as organism-based. In short, it runs like this:
(§3)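 Male CD2F1 mice inoculated ip with 6×10^6 P388 leukemia cells. Compounds given ip as distilled water–Tween 80 suspension, nine daily doses starting 24 h after inoculation; six mice per dose group. Treated-minus-control body-weight change (T − C) and toxicity-day survivors recorded on day 5 (4 days after first dose).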

In data set [9] the test system is Mus musculus. The data set is described as follows: Toxicity in mouse P388 cells allografted CD2F1 mouse assessed as body weight loss at 80 mg/kg, ip of total 9 doses starting 24 hrs post tumor inoculation measured on day 5 of inoculation relative to control. Format: organism-based. Details: dose 80 mg/kg, route intraperitoneal. As to conditions: in vivo. Summed up: as §3

The test system of data set [10] is Mus musculus. Briefly: Toxicity in mouse P388 cells allografted CD2F1 mouse assessed as mouse survival at 40 mg/kg, ip of total 9 doses starting 24 hrs post tumor inoculation measured on day 5 of inoculation relative to control. Format: organism-based. Set-up: dose 40 mg/kg, route intraperitoneal. Particulars: in vivo. Summed up:
as §1

Data set [11] has as its system Mus musculus. Briefly: Toxicity in mouse P388 cells allografted CD2F1 mouse assessed as mouse survival at 80 mg/kg, ip of total 9 doses starting 24 hrs post tumor inoculation measured on day 5 of inoculation relative to control. As to conditions: in vivo. Set-up: dose 80 mg/kg, route intraperitoneal. Format: organism-based. In short, it runs like this: as §1
The subject of data set [12] is Mus musculus. Briefly: Toxicity in mouse P388 cells allografted CD2F1 mouse assessed as body weight loss at 10 mg/kg, ip of total 9 doses starting 24 hrs post tumor inoculation measured on day 5 of inoculation relative to control. Format: organism-based. Set-up: dose 10 mg/kg, route intraperitoneal. Particulars: in vivo. In short, it runs like this:
as §3

Data set [13] deals with Mus musculus. The data set is described as follows: Toxicity in mouse P388 cells allografted CD2F1 mouse assessed as body weight loss at 20 mg/kg, ip of total 9 doses starting 24 hrs post tumor inoculation measured on day 5 of inoculation relative to control. Details: dose 20 mg/kg, route intraperitoneal. As to conditions: in vivo. Format: organism-based. Summed up: as §3

Data set [14] relates to P388. Briefly: Antitumor activity against mouse P388 cells allografted in CD2F1 mouse assessed as increase in mouse survival at 80 mg/kg, ip of total 9 doses starting 24 hrs post tumor inoculation measured on day 5 of inoculation relative to control. The data set is classed as functional. As to conditions: route intraperitoneal. In short, it runs like this: as §2
Data set [15] concerns Mus musculus. Briefly: Toxicity in mouse P388 cells allografted CD2F1 mouse assessed as body weight loss at 40 mg/kg, ip of total 9 doses starting 24 hrs post tumor inoculation measured on day 5 of inoculation relative to control. The data set is classed as organism-based. Set-up: dose 40 mg/kg, route intraperitoneal. Particulars: in vivo. In short, it runs like this:
as §3

Data set [16] deals with Mus musculus. The data set is described as follows: Toxicity in mouse P388 cells allografted CD2F1 mouse assessed as mouse survival at 3.12 mg/kg, ip of total 9 doses starting 24 hrs post tumor inoculation measured on day 5 of inoculation relative to control. Format: organism-based. Set-up: dose 3.12 mg/kg, route intraperitoneal. As to conditions: in vivo. Summed up:
as §1

Data set [17] relates to Mus musculus. The data set is described as follows: Toxicity in mouse P388 cells allografted CD2F1 mouse assessed as body weight loss at 50 mg/kg, ip of total 9 doses starting 24 hrs post tumor inoculation measured on day 5 of inoculation relative to control. Format: organism-based. Set-up: dose 50 mg/kg, route intraperitoneal. Particulars: in vivo. Summed up:
as §3

For data set [18], the system named is P388. The data set is described as follows: Antitumor activity against mouse P388 cells allografted in CD2F1 mouse assessed as increase in mouse survival at 6.25 mg/kg, ip of total 9 doses starting 24 hrs post tumor inoculation measured on day 5 of inoculation relative to control. Format: functional. As to conditions: route intraperitoneal. Summed up: as §2

In data set [19] the test system is P388. The data set is described as follows: Antitumor activity against mouse P388 cells allografted in CD2F1 mouse assessed as increase in mouse survival at 3.12 mg/kg, ip of total 9 doses starting 24 hrs post tumor inoculation measured on day 5 of inoculation relative to control. The data set is classed as functional. Particulars: route intraperitoneal. Summed up:
as §2

In data set [20] the test system is Mus musculus. The data set is described as follows: Toxicity in mouse P388 cells allografted CD2F1 mouse assessed as body weight loss at 25 mg/kg, ip of total 9 doses starting 24 hrs post tumor inoculation measured on day 5 of inoculation relative to control. The data set is classed as organism-based. Set-up: dose 25 mg/kg, route intraperitoneal. Particulars: in vivo. Summed up:
as §3

Data set [21] concerns P388. The data set is described as follows: Antitumor activity against mouse P388 cells allografted in CD2F1 mouse assessed as increase in mouse survival at 50 mg/kg, ip of total 9 doses starting 24 hrs post tumor inoculation measured on day 5 of inoculation relative to control. The data set is classed as functional. As to conditions: route intraperitoneal. In short, it runs like this: as §2

The test system of data set [22] is Mus musculus. The data set is described as follows: Toxicity in mouse P388 cells allografted CD2F1 mouse assessed as body weight loss at 3.12 mg/kg, ip of total 9 doses starting 24 hrs post tumor inoculation measured on day 5 of inoculation relative to control. Format: organism-based. Set-up: dose 3.12 mg/kg, route intraperitoneal. Particulars: in vivo. Summed up:
as §3

Data set [23] concerns Mus musculus. Briefly: Toxicity in mouse P388 cells allografted CD2F1 mouse assessed as mouse survival at 6.25 mg/kg, ip of total 9 doses starting 24 hrs post tumor inoculation measured on day 5 of inoculation relative to control. Format: organism-based. As to conditions: in vivo. Details: dose 6.25 mg/kg, route intraperitoneal. In short, it runs like this:
as §1

Data set [24] relates to P388. Briefly: Antitumor activity against mouse P388 cells allografted in CD2F1 mouse assessed as increase in mouse survival at 12.5 mg/kg, ip of total 9 doses starting 24 hrs post tumor inoculation measured on day 5 of inoculation relative to control. The data set is classed as functional. Particulars: route intraperitoneal. Summed up:
as §2

For data set [25], the system named is P388. The data set is described as follows: Antitumor activity against mouse P388 cells allografted in CD2F1 mouse assessed as increase in mouse survival at 25 mg/kg, ip of total 9 doses starting 24 hrs post tumor inoculation measured on day 5 of inoculation relative to control. The data set is classed as functional. Particulars: route intraperitoneal. In short, it runs like this:
as §2

In data set [26] the test system is Mus musculus. Briefly: Toxicity in mouse P388 cells allografted CD2F1 mouse assessed as body weight loss at 12.5 mg/kg, ip of total 9 doses starting 24 hrs post tumor inoculation measured on day 5 of inoculation relative to control. Format: organism-based. Details: dose 12.5 mg/kg, route intraperitoneal. As to conditions: in vivo. Summed up: as §3
In data set [27] the test system is Mus musculus. Briefly: Toxicity in mouse P388 cells allografted CD2F1 mouse assessed as body weight loss at 6.25 mg/kg, ip of total 9 doses starting 24 hrs post tumor inoculation measured on day 5 of inoculation relative to control. Details: dose 6.25 mg/kg, route intraperitoneal. Format: organism-based. Particulars: in vivo. In short, it runs like this:
as §3

For data set [28], the system named is Mus musculus. Briefly: Toxicity in mouse P388 cells allografted CD2F1 mouse assessed as mouse survival at 25 mg/kg, ip of total 9 doses starting 24 hrs post tumor inoculation measured on day 5 of inoculation relative to control. Format: organism-based. Details: dose 25 mg/kg, route intraperitoneal. Particulars: in vivo. In short, it runs like this:
as §1

In data set [29] the test system is Mus musculus. Briefly: Toxicity in mouse P388 cells allografted CD2F1 mouse assessed as mouse survival at 12.5 mg/kg, ip of total 9 doses starting 24 hrs post tumor inoculation measured on day 5 of inoculation relative to control. Details: dose 12.5 mg/kg, route intraperitoneal. Particulars: in vivo. The data set is classed as organism-based. In short, it runs like this:
as §1

Broadly, the T/C is the ratio of treated to control. Turning to `CNC(=O)OCc1c(COC(=O)NC)c(-c2ccc(S(=O)(=O)c3ccccc3)cc2)n(C)c1C`, the Activity entry is recorded as “Non-toxic” in data set [1]; “Non-toxic” in [4]; “Non-toxic” in [7]; 1.3 g in [8]; 3.6 g in data set [9]; “Non-toxic” in [10]. Further, the Activity entry in data set [11] was “Non-toxic”; in data set [12], 0.9 g; in [13] it was 1.9 g; in data set [15], 3.1 g. The T/C is recorded as 146% in data set [2]; 137% in data set [3]; 136% in data set [5]; 153% in data set [6]; 153% in [14].

Take `CNC(=O)OCc1c(COC(=O)NC)c(-c2ccc(SC)cc2)n(C)c1C`: the Activity entry is given as “Non-toxic” in data set [16]; 2.9 g in data set [17]; 3.1 g in data set [20]; 2.1 g in data set [22]; “Non-toxic” in data set [23]; 4.3 g in data set [26]. For the same molecule, the figures for the Activity in [27], in data set [28] and in data set [29] were 1.4 g, “Non-toxic” and “Non-toxic”, respectively. The T/C was 143% in [18]; 187% in data set [19]; 150% in data set [21]; 144% in data set [24]; 144% in data set [25].
